# Article PMC4576993 (Leukemia, 2011)
# Several values for one entry are separate records, joined by “and”; a condition that tells them apart may be missing. Identical values can stand only once. Entries after “also recorded” stand apart in the source; their conditions may differ.
# Tests used:
# [1] = Plasma vosaroxin pharmacokinetics in patients; format: in vivo, human; details: for half-life: T1/2, mean
# [2] = rat tissue distribution studies; no reference given; cited from earlier work
# [3] = tested on: phosphorylated H2AX (γH2AX) in peripheral blood blasts; assay: γH2AX in patient peripheral blood blasts by flow cytometry; format: in vivo, human
# In short: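 Peripheral blood blasts from 10 weekly-schedule patients were sampled on days 1 and 8, predose and 2 h postdose. Ficoll-enriched cells were fixed in 70% ethanol at 4 °C and stained in TBS/4% FBS/0.1% Triton X-100. Primary was anti-phospho-Ser139 H2AX or IgG1 isotype (1:500, 2 h), then Alexa488 anti-mouse (1:200, 1 h) with 5 μg/ml RNase, then 2% formaldehyde. Flow cytometry used […]. %γH2AX-positive was set against isotype overlays.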
# p53 = details: cited from earlier work
# [4] = non-clinical toxicology studies; no reference given; cited from earlier work
# P-glycoprotein = details: cited from earlier work
# [5] = tested on: relapsed or refractory leukemia; assay: Clinical response; format: in vivo, human
# In short: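 Dosing was a ~10 min IV infusion, either weekly (days 1, 8, 15; 18–90 mg/m2) or twice weekly (days 1, 4, 8, 11; 9–50 mg/m2), in 28-day cycles, up to 4(+2) cycles. Marrow aspirate or biopsy and peripheral blood were taken at each cycle end (~day 28). Response followed IWG criteria: MLFS was marrow blasts <5%; CR added no circulating blasts, no extramedullary disease, neutrophils >1×10^9/l and platelets ≥100×109/l; CRp was CR with incomplete platelet recovery.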
# MV4-11 AML cell line = details: in vitro; cited from earlier work
smiles,measurement,setting,value
"CN[C@H]1CN(c2ccc3c(=O)c(C(=O)O)cn(-c4nccs4)c3n2)C[C@@H]1OC [vosaroxin, (+)-1,4-dihydro-7-(trans-3-methoxy-4-methylamino-1-pyrrolidinyl)-4-oxo-1-(2-thiazolyl)-1,8-naphthyridine-3-carboxylic acid]","Differences in clearance based on age, sex, body weight or body surface area",[1]; age overall and <65 versus ≥65 years,No significant differences in clearance
same,Average total body clearance,[1]; all patients,2 l/h/m^2
same,Induction or inhibition of vosaroxin metabolism after repeated doses,"[1]; clearance compared weekly vs days 1, 4, 8 and 11",No induction or inhibition of vosaroxin metabolism was evident
same,Plasma exposure (AUC) versus dose,[1]; dose range 9–90 mg/m^2,dose proportional; also recorded: increased proportionally with an increase in dose
same,AUC(0-t),"[1]; human, plasma, intravenous, 72 mg/m2",32500 ng·h/mL
same,AUC(0-inf),"[1]; human, plasma, intravenous, 72 mg/m2, AUCinf, mean, weekly, Day 1, 72 mg/m^2, N 11, cycle 1",39400 ng·h/mL
same,clearance,"[1]; human, plasma, intravenous, 72 mg/m2, CL, mean, weekly, Day 1, 72 mg/m^2, N 11, cycle 1",69.3 mL/min
same,MRT,"[1]; human, plasma, intravenous, 72 mg/m2, MRT, mean, weekly, Day 1, 72 mg/m^2, N 11, cycle 1",33.9 h
same,Vd,"[1]; human, plasma, intravenous, 72 mg/m2, Vss, mean, weekly, Day 1, 72 mg/m^2, N 11, cycle 1",130 L
same,Cmax,"[1]; human, plasma, intravenous, 72 mg/m^2",1920 ng/mL
same,AUC(0-inf),"[1]; human, plasma, intravenous, AUCinf, mean, twice weekly, Day 1, 9–50 mg/m^2, N 31, cycle 1",14200 ng·h/mL
same,AUC(0-inf),"[1]; human, plasma, intravenous, AUCinf, mean, twice weekly, Day 8, 9–50 mg/m^2, N 29, cycle 1",15600 ng·h/mL
same,AUC(0-inf),"[1]; human, plasma, intravenous, AUCinf, mean, twice weekly, Day 11, 9–50 mg/m^2, N 28, cycle 1",16000 ng·h/mL
same,clearance,"[1]; human, plasma, intravenous, Average total body clearance, all patients",66.7 mL/min
same,clearance,"[1]; human, plasma, intravenous, CL, mean, twice weekly, Day 1, 9–50 mg/m^2, N 31, cycle 1",72.8 mL/min
same,clearance,"[1]; human, plasma, intravenous, CL, mean, twice weekly, Day 8, 9–50 mg/m^2, N 29, cycle 1",75.7 mL/min
same,clearance,"[1]; human, plasma, intravenous, CL, mean, twice weekly, Day 11, 9–50 mg/m^2, N 28, cycle 1",75.3 mL/min
same,clearance,"[1]; human, plasma, intravenous, CL, mean, weekly, Day 1, 18–90 mg/m^2, N 41, cycle 1",65.3 mL/min
same,MRT,"[1]; human, plasma, intravenous, MRT, mean, twice weekly, Day 1, 9–50 mg/m^2, N 31, cycle 1",33.9 h
same,MRT,"[1]; human, plasma, intravenous, MRT, mean, twice weekly, Day 8, 9–50 mg/m^2, N 29, cycle 1",28.6 h
same,MRT,"[1]; human, plasma, intravenous, MRT, mean, twice weekly, Day 11, 9–50 mg/m^2, N 28, cycle 1",30.8 h
same,half-life,"[1]; human, plasma, intravenous, twice weekly, Day 1, 9–50 mg/m^2, N 31, cycle 1",26.6 h
same,half-life,"[1]; human, plasma, intravenous, twice weekly, Day 4, 9–50 mg/m^2, N 30, cycle 1",28.2 h
same,Vd,"[1]; human, plasma, intravenous, Vss, mean, twice weekly, Day 1, 9–50 mg/m^2, N 31, cycle 1",142 L
same,Vd,"[1]; human, plasma, intravenous, Vss, mean, twice weekly, Day 8, 9–50 mg/m^2, N 29, cycle 1",126 L
same,Vd,"[1]; human, plasma, intravenous, Vss, mean, twice weekly, Day 11, 9–50 mg/m^2, N 28, cycle 1",136 L
same,Drug accumulation (AUC72 ratio) day 11/day 1,"[1]; twice-weekly schedule, repeated doses, n=28, P<0.05",1.2
same,Drug accumulation (AUC72 ratio) day 4/day 1,"[1]; twice-weekly schedule, repeated doses, n=29, P<0.05",1.2
same,Concentration in bone marrow relative to blood,[2],~ 30 fold
same,Increase in γH2AX,"[3]; day 1, 2 h postdose, patients with blasts ≥5%",1.8 fold
same,Increase in γH2AX,"[3]; day 1, 2 h postdose, patients with bone marrow blasts <5% after treatment",2.6 fold
same,Increase in γH2AX,"[3]; day 8, 2 h postdose, patients with blasts ≥5%",1.7 fold
same,Increase in γH2AX,"[3]; day 8, 2 h postdose, patients with bone marrow blasts <5% after treatment",3.8 fold
same,Patients with increased γH2AX after the first dose,"[3]; weekly schedule, 50 mg/m^2 or higher, 2 h postdose day 1",7 of 10
same,Patients with γH2AX higher than at baseline before treatment on day 8,"[3]; weekly schedule, day 8 predose",9 of 10
same,Dependence of activity on p53,p53,independent of p53
same,Primary adverse effects,[4],myelosuppression and gastrointestinal toxicity
same,Substrate for P-glycoprotein,P-glycoprotein,not a substrate for P-glycoprotein
same,Median time to morphologic leukemia-free state after first dose,[5]; 16 patients,32.5 days
same,"Time to morphologic leukemia-free state after first dose, range",[5]; 16 patients,21–51 days
same,Patients with response of CR or CRp,"[5]; 73 treated patients, both schedules",Five
same,Additional patients with morphologic leukemia-free state (beyond CR/CRp),[5]; both schedules,11 patients
same,"Duration of CR/CRp responses, range",[5]; five responding patients,1.7–19.2 months
same,Median duration of CR/CRp responses,[5]; five responding patients,3.1 months
same,Patients achieving morphologic leukemia-free state,[5]; once weekly with ≥50 mg/m^2,12 patients
same,Patients achieving morphologic leukemia-free state,[5]; twice weekly with ≥30 mg/m^2,4 patients
same,Time plasma concentration >1 μmol/l in the other two patients with CR or CRp,[5]; weekly time above threshold,10 h and 16 h
same,Half-maximal (50%) inhibitory concentration (IC50),MV4-11 AML cell line,0.0401 µg/mL
same,IC90,MV4-11 AML cell line,1000 nM
